From PubChem BioAssay
Sampled rows, rich in hits. Any-hit rate of the full collection: about 3.9%.
TAAR1 antag: human TAAR1 antagonism. Q96RJ0. CHO RD-HGA16 TAAR1, Fluo-8 calcium fluorescence, antagonist. inhibition, % at 3 µM. 360,000 compounds, 1.5% hits. AID 624466;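 active = inhibition above a per-plate cutoff, the mean inhibition of test compounds on that plate plus 3 SD, cut at about 49% in these data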;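 also: 0% = DMSO plus EC80 beta-PEA response and 100% = DMSO alone without agonist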
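test system = CHO RD-HGA16 cells bearing hTAAR1 | replication = singlicate | controls = DMSO-only wells and EC80 β-PEA-stimulated wells | reagent = EC80 β-phenethylamine stimulus | read-out basis = percent inhibition of PEA-evoked calcium signal, max/basal emission ratio | schedule = seeding 17-24 h prior, 75-min 37 °C, 30-min RT dye loading | signal = kinetic Fluo-8 calcium fluorescence measurement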
TAAR1 agonist: agonists of human TAAR1 | AID 624467 | Q96RJ0 | CHO RD-HGA16 TAAR1, Fluo-8 calcium fluorescence; vehicle wells 0%, saturating PEA agonist 100% | 360,000 compounds, 0.99% hits | activation, % at 3 µM;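 active = activation above the mean activation of all test compounds in the run plus 3 SD, cut at about 38% in these data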
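Test system: RD-HGA16 (CHO) cells co-expressing Gα16 and hTAAR1 / Benchmarks: DMSO vehicle as 0%, PEA at EC100 as 100% / Repeats: no replicates (n 1) / Measure: % activation from peak over basal fluorescence ratio, DMSO-to-PEA scaled / Timing: 17-24 h plating, Fluo-8 75 min 37 °C, 30 min RT / Technique: kinetic Fluo-8 calcium fluorescence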
m5-HT2A agonist: agonists of mouse serotonin 5-HT2A receptor (HTR2A); P35363; CHO-K1 mHTR2A beta-arrestin complementation, luminescence; percent of 30 µM serotonin response; activation, % at 7.6 µM; 360,000 compounds, 0.66% hits;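 active = activation above a run cutoff, the mean activation of all tested compounds plus 3 SD, cut at about 14% in these data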;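 also: 0% = plate median of compound wells and 100% = 30 µM serotonin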
Target sequence (P35363 whole entry, looked up): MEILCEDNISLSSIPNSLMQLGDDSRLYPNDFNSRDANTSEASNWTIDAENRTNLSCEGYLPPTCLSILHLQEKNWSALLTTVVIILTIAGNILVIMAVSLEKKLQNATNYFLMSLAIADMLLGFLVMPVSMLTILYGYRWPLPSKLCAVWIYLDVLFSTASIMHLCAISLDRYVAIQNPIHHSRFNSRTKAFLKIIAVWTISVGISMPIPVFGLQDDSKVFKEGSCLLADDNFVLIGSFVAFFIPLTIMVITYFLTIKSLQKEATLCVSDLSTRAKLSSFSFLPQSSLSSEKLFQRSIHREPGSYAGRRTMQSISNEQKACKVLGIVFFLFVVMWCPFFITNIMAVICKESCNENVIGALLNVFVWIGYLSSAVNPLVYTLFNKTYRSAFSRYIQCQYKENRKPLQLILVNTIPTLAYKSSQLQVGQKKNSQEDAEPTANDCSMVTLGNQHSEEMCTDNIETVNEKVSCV
CHRM1 agonist: agonists of human M1 muscarinic receptor | 360,000 compounds, 0.33% hits | AID 588814 | activation, % at 3 µM | CHO-K1 hM1, Fluo-8 calcium fluorescence, agonist mode; 0% DMSO, 100% acetylcholine EC100;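 active = activation above the run's mean compound activation plus 3 SD, cut at about 16% in these data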;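 also: peak over basal fluorescence ratio within a 140 s kinetic read after compound addition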
CHRM1 antagonist: human CHRM1 antagonism; P11229; CHO-K1 hM1, Fluo-8 calcium fluorescence, ACh EC80 antagonist; inhibition, % at 3 µM; 360,000 compounds, 1.3% hits;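 active = percent inhibition above its own plate's cutoff, namely the mean of that plate's compound wells plus 3 SD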;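 also: peak over basal fluorescence ratio during 140 s after agonist addition; 0% = ACh EC80 plus DMSO and 100% = DMSO alone without agonist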
M1 PAM: positive allosteric modulators of human M1 muscarinic receptor; P11229; CHO-K1 hM1, Fluo-8 calcium fluorescence, ACh EC20; 0% = ACh EC20, 100% = maximal ACh; activation, % at 3 µM; 360,000 compounds, 0.088% hits; AID 588819; in the data active = activation above about 19%, passing the limit was not always enough
Active calls of the source: *; nt = no result shown.

SMILES	TAAR1 antag	TAAR1 agonist	m5-HT2A agonist	CHRM1 agonist	CHRM1 antagonist	M1 PAM
O=C(CN1CCN(C(c2ccccc2)c2ccccc2)CC1)N1N=CCC1c1ccccc1 (stereo not drawn)	-28	8	-7	-6	48*	-25
CC1(c2ccc3ccccc3c2)CCC(=O)O1 (stereo not drawn)	-9	1	-2	-6	-18	9
CCOc1cc(/C=N/NC(=O)c2ccncc2)ccc1OC(=O)c1ccco1	-23	1	4	0	4	2
CC(=O)OCC1OC(n2cc(F)c(=O)[nH]c2=O)C(OC(C)=O)C1OC(C)=O (stereo not drawn)	-28	2	6	-3	-15	11
O=S(=O)(NCc1ccccc1)c1ccc(NC(=S)NCc2ccco2)cc1	53*	41*	-6	4	-2	4
O=C1N/C(=C/c2ccc(N3CCCC3)cc2)C(=O)N1c1ccccc1	-6	0	2	-1	-13	7
C[C@H](NC(=O)c1ccco1)C(=O)NNC(=O)COc1cccc(C(F)(F)F)c1	6	-3	2	-1	-10	4
COc1ccc(CN2CCN(C(=O)c3ccc(S(=O)(=O)N4CCCCCC4)cc3)CC2)cc1F	58*	12	0	-2	13	-9
Cc1c(N=C/C=C/c2ccccc2)c(=O)n(-c2ccccc2)n1C	1	2	-1	-14	100*	-31
COc1ccc(S(=O)(=O)N2CCOC2CNC(=O)C(=O)NCc2ccc3c(c2)OCO3)cc1 (stereo not drawn)	-14	0	-5	-2	-8	5
CCOc1ccc(-n2c(-c3ccc(Cl)cc3)c[n+]3c2SCC3)cc1	5	4	-1	-7	50*	-19
O=C(OCc1ccccc1)N1CCC2CC1c1cc(N3CCCCC3)ccc12 (stereo not drawn)	-5	-1	-4	-11	34*	-28
COc1ccc(C(=O)Nc2ccc(NC(=O)C3CC3)nc2)cc1	8	1	2	-5	-5	3
COC(=O)[C@H]1C[C@H](O)CN1S(=O)(=O)c1ccc(Br)cc1F	13	0	-1	-2	-2	1
c1csc(-c2nc3ccccn3c2NC2CCCCC2)c1	2	4	-3	-8	-7	12
COCC(=O)Nc1sc2c(c1C(=O)OC)CCCC2	-9	1	2	-6	-2	12
COc1cc2c(cc1NC(=O)C(C)Sc1ccc(NC(C)=O)cc1)oc1ccccc12 (stereo not drawn)	50*	9	-6	1	19	-7
COc1ccc(CCC(=O)Nc2c(-c3ccc(N(C)C)cc3)[nH][nH]c2=O)cc1	-16	1	16*	-3	-23	5
COc1cc(/C=C(\C#N)c2nc3ccccc3[nH]2)ccc1OC(=O)c1ccco1	18	11	-1	2	8	-16
Cn1c(SCC(=O)Nc2ccc3c(c2)OCO3)nnc1C(F)(F)F	4	2	10	-7	6	-3
CCCNC(=S)NC1CCCC1	7	0	0	-4	38*	-10
CCN(CC)C(=O)Cn1cc(S(=O)(=O)CC(=O)Nc2ccc(F)cc2)c2ccccc21	-20	0	-1	-2	-6	4
COc1cc(CNCCCN2CCOCC2)cc(Cl)c1OCC(=O)NC(C)(C)C	-13	6	3	-10	-3	3
N=C1SC(c2ccccc2)C(=O)N1c1ncc(Cc2ccccc2Cl)s1 (stereo not drawn)	17	8	-1	-9	16	-15
O=Nc1c(O)n(Cc2ccc(Cl)cc2)c2ccccc12	4	12	2	18*	-16	22*
SMILES	TAAR1 antag	TAAR1 agonist	m5-HT2A agonist	CHRM1 agonist	CHRM1 antagonist	M1 PAM
Cc1ccc(COn2c(-c3ccc(Cl)cc3Cl)nc3ncccc32)cc1	28	20	3	-6	35*	-22
COc1ccc(NC(=O)/C=C/c2cc(Br)ccc2OC)cc1	12	1	-9	-3	-4	9
CCNC(=O)N(C)c1c(CC)nc2ccc(C(=O)Nc3cccc(OCC(=O)N(C)C)c3)cn12	-14	2	-4	-1	32*	-13
C=CCNc1ncnc2c1ncn2[C@H]1CN(CCc2ccccc2)C[C@@H](CO)O1	-18	38*	6	0	-5	4
CN1CCC(Oc2ccccc2Sc2ccccc2)CC1	-7	7	-7	-9	100*	-26
COC(=O)c1ccccc1-c1ccc(/C=N/NC(=O)c2cc3ccccc3o2)o1	55*	10	-6	-5	10	-3
O=C(Nc1ccc([N+](=O)[O-])cc1)C1CC1(c1ccccc1)c1ccccc1 (stereo not drawn)	54*	1	-4	-4	13	-13
CC1CCN(c2ccc3c(c2)S(=O)(=O)c2cccc(C(=O)NCc4ccc(F)cc4)c2C3=O)CC1	38	22	5	-2	-4	6
CCOc1ccccc1CNS(=O)(=O)c1ccc(-c2cnc(C3CC3)o2)cc1	58*	4	-2	3	36*	-15
Cn1c(N)c(C(=O)CSc2nc(C3CC3)n(-c3ccccc3)n2)c(=O)n(C)c1=O	5	32	-1	22*	-13	4
CCCN(CC(=O)Nc1ccccc1C)C(=O)c1ccc(NC2CC2)c([N+](=O)[O-])c1	-8	1	0	-1	2	3
C=CCN(C(=O)CN1CCCCC1)c1nc(-c2ccccc2)cs1	-11	-3	-5	-11	25*	-23
CCC(=O)N(CCC1(c2ccccc2OC)CCOC(C(C)C)C1)Cc1ccco1 (stereo not drawn)	-26	15	-5	-3	-15	8
CC1(C(=O)NS(=O)(=O)C2CC2)CCN(C(=O)C2(c3ccc(Cl)cc3)CCCC2)C1 (stereo not drawn)	nt	nt	1	-2	-15	11
CC(C)CCOc1ccc(C(=O)NCC(c2ccco2)N(C)C)cc1 (stereo not drawn)	-16	-2	4	-12	28*	-30
COc1ccc2c(c1)CC(N1CCN(C)CC1)c1cc(OC)ccc1S2 (stereo not drawn)	1	17	-10	7	17	-2
OCCN1CCN(c2cc(C(F)(F)F)nc3c(F)cccc23)CC1	5	1	-1	-7	-11	8
CCOC(=O)CSc1nnc(CCCCCN2C(=O)c3cccc4cccc(c34)C2=O)o1	-15	0	6	-11	7	2
Cc1cc(Nc2cccc(Cl)c2)nc(NCc2ccccc2)n1	0	38*	-8	8	14	-1
